Tests used:
CCRF-CEM [1] = test: Antiviral activity against site directed resistant isolate HIV-1 V179D in CEM cells; assay type: functional, cell-based, Homo sapiens
In short: (§1)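 CEM-SS cells in RPMI 1640 with 10% heat-inactivated FBS were infected with NL4-3 molecular clones carrying site-directed RT mutations. Cytoprotection from virus-induced syncytial killing was read by MTS/phenazine ethosulfate reduction (A490) 6 days after infection. […] Triplicate, variation of mean about 10%.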

CCRF-CEM [2] = test: Antiviral activity against site directed wild-type enzyme isolate HIV-1 NL4-3WT in CEM cells; assay type: functional, cell-based; settings: Homo sapiens
In short: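 Wild-type NL4-3 in CEM-SS cells, measured both by MTS cytoprotection 6 days after infection and by p24 ELISA. The IC50 is the mean of the two methods' values.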

CCRF-CEM [3] = test: Antiviral activity against site directed resistant isolate HIV-1 K103N in CEM cells; assay type: functional, cell-based, Homo sapiens; in short: as §1
CCRF-CEM [4] = test: Antiviral activity against site directed 4X AZT resistant isolate HIV-1 in CEM cells; assay type: functional, cell-based, Homo sapiens
CCRF-CEM [5] = test: Antiviral activity against site directed resistant isolate HIV-1 Y188C in CEM cells; assay type: functional, cell-based, Homo sapiens; in short: as §1
CCRF-CEM [6] = test: Antiviral activity against site directed 4X AZT resistant isolate HIV-1 L100I in CEM cells; assay type: functional, cell-based, Homo sapiens
In short: (§2)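 CEM-SS cells infected with low-cytopathicity site-directed RT-mutant NL4-3 clones (A98G, L74V, 4XAZT = D67N/K70R/T215Y/K219Q, 4XAZT/L100I). Replication was quantified by p24 ELISA rather than cytoprotection. […] Triplicate, variation of mean about 10%.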

CCRF-CEM [7] = test: Antiviral activity against site directed resistant isolates in HIV-1 A98G CEM cells; assay type: functional, cell-based, Homo sapiens; in short: as §2
CCRF-CEM [8] = test: Antiviral activity against site directed resistant isolate HIV-1 L74V in CEM cells; assay type: functional, cell-based, Homo sapiens; in short: as §2
CCRF-CEM [9] = test: Antiviral activity against site directed resistant isolate HIV-1 V106A in CEM cells; assay type: functional, cell-based, Homo sapiens; in short: as §1
CCRF-CEM [10] = test: Antiviral activity against site directed resistant isolate HIV-1 L100I in CEM cells; assay type: functional, cell-based, Homo sapiens; in short: as §1
CCRF-CEM [11] = test: Antiviral activity against site directed resistant isolate HIV-1 Y181C in CEM cells; assay type: functional, cell-based, Homo sapiens; in short: as §1
CCRF-CEM [12] = test: Antiviral activity against site directed resistant isolate HIV-1 K101E in CEM cells; assay type: functional, cell-based, Homo sapiens
[13] = Antiviral activity against subtype isolate C strain in PBLs (peripheral blood lymphocytes); assay type: ADME, cell-based; settings: human, read-out: TC50 (the source's name)
In short: (§3)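 PBMC from hepatitis- and HIV-seronegative donors isolated by Ficoll-Hypaque gradient and stimulated 3 days with phytohemagglutinin/IL-2 before infection. Medium RPMI 1640 with 10% FBS, 2 mM glutamine, penicillin/streptomycin. Replication read as supernatant reverse transcriptase activity. […] Run in triplicate, SD within triplicate under 10%; AZT positive control.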

cells = settings: Homo sapiens
[14] = (§4) Antiviral activity against subtype isolate D strain in PBLs (peripheral blood lymphocytes); assay type: ADME, cell-based; settings: human, read-out: TC50 (the source's name); in short: as §3
[15] = (§5) Antiviral activity against TEKI virus strain in PBLs (peripheral blood lymphocytes); assay type: ADME, cell-based; settings: human, read-out: TC50 (the source's name); in short: as §3
[16] = (§6) Antiviral activity against Ba-L monocyte tropic isolate strain in monocyte; assay type: functional; settings: Homo sapiens
In short: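 Monocytes isolated from hepatitis- and HIV-seronegative donors by Ficoll-Hypaque gradient, cultured 6 days into macrophages, then infected with Ba-L. Medium RPMI 1640 with 10% FBS, 2 mM glutamine, penicillin/streptomycin. Replication read as p24 antigen by ELISA 6 days postinfection. […] Run in triplicate, with AZT as positive control.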

[17] = (§7) Antiviral activity against subtype isolate F strain in PBLs (peripheral blood lymphocytes); assay type: cell-based; settings: human, read-out: TC50 (the source's name); in short: as §3
[18] = (§8) Antiviral activity against subtype isolate B strain in PBLs (peripheral blood lymphocytes); assay type: functional, cell-based; settings: Homo sapiens
In short: (§9)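 PBMCs isolated from hepatitis- and HIV-seronegative donors by Ficoll-Hypaque gradient and stimulated 3 days with phytohemagglutinin/IL-2. Infected with pediatric low-passage clinical isolates or NIAID subtype isolates, in RPMI 1640 with 10% FBS, 2 mM glutamine, penicillin/streptomycin. Replication read as supernatant reverse transcriptase activity. […] Run in triplicate, with AZT as positive control.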

[19] = (§10) Antiviral activity against subtype isolate A strain in PBLs (peripheral blood lymphocytes); assay type: functional, cell-based; settings: Homo sapiens; in short: as §9
[20] = as §4; assay type: functional, cell-based; settings: Homo sapiens; in short: as §9
[21] = as §6; assay type: ADME; settings: human, monocytes; read-out: TC50 (the source's name)
In short: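 Monocytes isolated from hepatitis- and HIV-seronegative donors by Ficoll-Hypaque gradient, cultured 6 days, then infected. Medium RPMI 1640 with 10% FBS, 2 mM glutamine, penicillin/streptomycin. Virus replication measured by p24 antigen ELISA 6 days postinfection. […] Run in triplicate, SD within triplicate under 10%; AZT positive control.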

[22] = (§11) Antiviral activity against multi drug resistant MDR 769 strain in PBLs (peripheral blood lymphocytes); assay type: ADME, cell-based; settings: human, read-out: TC50 (the source's name); in short: as §3
[23] = as §10; assay type: ADME, cell-based; settings: human, read-out: TC50 (the source's name); in short: as §3
[24] = (§12) Antiviral activity against subtype isolate G strain in PBLs (peripheral blood lymphocytes); assay type: functional, cell-based; settings: Homo sapiens; in short: as §9
[25] = (§13) Antiviral activity against subtype isolate E strain in PBLs (peripheral blood lymphocytes); assay type: ADME, cell-based; settings: human, read-out: TC50 (the source's name); in short: as §3
[26] = (§14) Antiviral activity against SLKA virus strain in PBLs (peripheral blood lymphocytes); assay type: functional, cell-based; settings: Homo sapiens; in short: as §9
[27] = (§15) Antiviral activity against subtype isolate O strain in PBLs (peripheral blood lymphocytes); assay type: cell-based; settings: human, read-out: TC50 (the source's name); in short: as §3
[28] = as §12; assay type: ADME, cell-based; settings: human, read-out: TC50 (the source's name); in short: as §3
[29] = (§16) Antiviral activity against ROJO virus strain in PBLs (peripheral blood lymphocytes); assay type: ADME, cell-based; settings: human, read-out: TC50 (the source's name); in short: as §3
[30] = as §13; assay type: functional, cell-based; settings: Homo sapiens; in short: as §9
[31] = as §14; assay type: ADME, cell-based; settings: human, read-out: TC50 (the source's name); in short: as §3
[32] = (§17) Antiviral activity against WEJO virus strain in PBLs (peripheral blood lymphocytes); assay type: ADME, cell-based; settings: human, read-out: TC50 (the source's name); in short: as §3
[33] = as §5; assay type: functional, cell-based; settings: Homo sapiens; in short: as §9
[34] = as §15; assay type: functional, cell-based; settings: Homo sapiens; in short: as §9
[35] = as §7; assay type: functional, cell-based; settings: Homo sapiens; in short: as §9
[36] = as §17; assay type: functional, cell-based; settings: Homo sapiens; in short: as §9
[37] = as §11; assay type: functional, cell-based; settings: Homo sapiens; in short: as §3
[38] = as §16; assay type: functional, cell-based; settings: Homo sapiens; in short: as §9
[39] = as §8; assay type: ADME, cell-based; settings: human, read-out: TC50 (the source's name); in short: as §3

## Cc1ccnc2c1NC(=O)c1cccnc1N2C1CC1 [NEVIRAPINE]
CCRF-CEM [1]
  IC50: 70 nM
CCRF-CEM [2]
  IC50: 29 nM
CCRF-CEM [3]
  IC50: 1440 nM
CCRF-CEM [4]; Homo sapiens, CCRF-CEM
  IC50: 8 nM
CCRF-CEM [5]
  IC50: 8300 nM
CCRF-CEM [6]
  IC50: 207 nM
CCRF-CEM [7]
  IC50: 222 nM
CCRF-CEM [8]
  IC50: 61 nM
CCRF-CEM [9]
  IC50: 1880 nM
CCRF-CEM [10]
  IC50: 180 nM
CCRF-CEM [11]
  IC50: 8270 nM
CCRF-CEM [12]
  IC50: 5 nM

## Cc1cn([C@H]2C[C@H](N=[N+]=[N-])[C@@H](CO)O2)c(=O)[nH]c1=O [ZIDOVUDINE]
[13]
  CC50: > 200000 nM
cells
  IC50: 4 nM
CCRF-CEM [1]
  IC50: 20 nM
[14]
  CC50: > 200000 nM
[15]
  CC50: > 190000 nM
CCRF-CEM [2]
  IC50: 17 nM
CCRF-CEM [3]
  IC50: 7 nM
[16]
  IC50: 2 nM
[17]
  CC50: > 200000 nM
[18]
  IC50: 9 nM
[19]
  IC50: 1 nM
[20]
  IC50: 7 nM
[21]
  CC50: > 200000 nM
CCRF-CEM [4]; ccrf-cem
  IC50: 82 nM
[22]
  CC50: > 172000 nM
[23]
  CC50: > 180000 nM
[24]
  IC50: 2 nM
[25]
  CC50: > 170000 nM
[26]
  IC50: 1 nM
CCRF-CEM [5]
  IC50: 87 nM
CCRF-CEM [6]
  IC50: 870 nM
CCRF-CEM [7]
  IC50: 8 nM
CCRF-CEM [8]
  IC50: 40 nM
[27]
  CC50: > 170000 nM
[28]
  CC50: > 170000 nM
[29]
  CC50: > 190000 nM
[30]
  IC50: 2 nM
CCRF-CEM [9]
  IC50: 14 nM
[31]
  CC50: > 190000 nM
[32]
  CC50: > 190000 nM
[33]
  IC50: 2 nM
[34]
  IC50: 1 nM
[35]
  IC50: 2 nM
[36]
  IC50: 1 nM
[37]
  IC50: 25 nM
[38]
  IC50: 1 nM
[39]
  CC50: > 200000 nM
CCRF-CEM [10]
  IC50: 6 nM
CCRF-CEM [11]
  IC50: 80 nM
CCRF-CEM [12]
  IC50: 46 nM
